Each structure is given as a SMILES string.

What is called IC50 is the concentration that inhibits the measured activity by half.

The target of this experiment is Adenylate cyclase type 5 (Homo sapiens, UniProt O95622). Briefly: Inhibitory activity against recombinant human adenylate cyclase 5 expressed in HEK293 cells. It is filed as cell-based. Summed up: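 Membranes from HEK293 cells expressing human type V AC (1.4 µg/mL protein), stimulated with 25 nM activated recombinant GsR. Buffer: 60 mM HEPES pH 8.0, 0.6 mM EDTA, 0.01% BSA, 1 mM ATP, 2 mM IBMX, 2 mM MgCl₂. Reaction 30 min at 30 °C. cAMP product quantified by flash plate. Inhibition calculated against compound-free controls.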
Chain of Adenylate cyclase type 5 (O95622 whole entry): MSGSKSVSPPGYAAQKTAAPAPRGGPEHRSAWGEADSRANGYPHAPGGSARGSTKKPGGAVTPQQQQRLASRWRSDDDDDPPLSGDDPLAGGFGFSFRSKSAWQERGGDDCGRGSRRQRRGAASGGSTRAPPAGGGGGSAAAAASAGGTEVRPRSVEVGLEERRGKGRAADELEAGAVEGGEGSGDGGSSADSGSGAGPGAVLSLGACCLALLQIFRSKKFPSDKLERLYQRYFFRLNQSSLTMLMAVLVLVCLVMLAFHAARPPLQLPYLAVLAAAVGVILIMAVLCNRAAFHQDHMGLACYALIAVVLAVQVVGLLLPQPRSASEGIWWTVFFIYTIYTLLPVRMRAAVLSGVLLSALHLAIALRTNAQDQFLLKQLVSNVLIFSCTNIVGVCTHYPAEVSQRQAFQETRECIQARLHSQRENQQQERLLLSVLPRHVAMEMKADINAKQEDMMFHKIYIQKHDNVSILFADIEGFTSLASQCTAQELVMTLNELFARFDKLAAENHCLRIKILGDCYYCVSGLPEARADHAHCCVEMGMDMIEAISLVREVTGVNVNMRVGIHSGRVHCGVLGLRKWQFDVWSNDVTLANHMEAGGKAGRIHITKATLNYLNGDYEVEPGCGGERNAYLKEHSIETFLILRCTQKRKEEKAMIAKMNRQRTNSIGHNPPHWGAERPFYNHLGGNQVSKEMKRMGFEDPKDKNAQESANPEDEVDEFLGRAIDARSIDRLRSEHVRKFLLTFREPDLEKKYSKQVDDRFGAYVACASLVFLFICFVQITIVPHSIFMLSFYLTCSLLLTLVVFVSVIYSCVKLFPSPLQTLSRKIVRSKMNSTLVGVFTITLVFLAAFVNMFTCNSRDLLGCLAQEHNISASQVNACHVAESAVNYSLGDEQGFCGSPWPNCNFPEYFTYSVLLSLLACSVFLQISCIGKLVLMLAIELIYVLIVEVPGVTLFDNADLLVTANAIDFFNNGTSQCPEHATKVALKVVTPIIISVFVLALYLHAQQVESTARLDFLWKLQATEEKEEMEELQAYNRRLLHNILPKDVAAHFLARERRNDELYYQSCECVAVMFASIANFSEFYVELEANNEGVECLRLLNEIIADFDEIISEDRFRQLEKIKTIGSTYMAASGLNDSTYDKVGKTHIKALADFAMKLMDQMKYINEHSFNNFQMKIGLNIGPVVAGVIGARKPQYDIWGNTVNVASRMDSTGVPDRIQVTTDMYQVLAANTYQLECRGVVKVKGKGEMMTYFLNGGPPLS
Turning to `Nc1ncnc2c1ncn2[C@H]1CC[C@@H](C(=O)NO)C1`, the IC50 was found to be 4.6 µM.
In the case of `Nc1ncnc2c1ncn2[C@H]1CC[C@H](CC(=O)O)C1`, the IC50 was above 100 µM.
The value for `Nc1ncnc2c1ncn2[C@H]1CC[C@@H](CC(=O)O)C1` was above 200 µM.
`Nc1ncnc2c1ncn2[C@@H]1C=C[C@H](CC(=O)O)C1`: the IC50 was 73.2 µM.
Take `Nc1ncnc2c1ncn2[C@H]1C=C[C@@H](CC(=O)NO)C1`: the 50% inhibitory concentration (IC50) amounted to 16.3 µM.
As to `Nc1ncnc2c1ncn2[C@@H]1C=C[C@@H](CC(=O)NO)C1`, the IC50 was determined as 4.3 µM.
The value for `Nc1ncnc2c1ncn2[C@H]1CC[C@H](OCC(=O)NO)C1` was 10.8 µM.
As for `Nc1ncnc2c1ncn2[C@@H]1C=C[C@@H](CC(=O)O)C1`, the IC50 is above 200 µM.
To `Nc1ncnc2c1ncn2[C@H]1C=C[C@H](OCC(=O)NO)C1` belongs 13.6 µM; to `Nc1ncnc2c1ncn2[C@@H]1C=C[C@@H](C(=O)NO)C1`, 100 µM.
The value for `Nc1ncnc2c1ncn2[C@H]1CC[C@@H](CC(=O)NO)C1` was 25.1 µM; that for `Nc1ncnc2c1ncn2[C@@H]1CC[C@H](CC(=O)NO)C1` was 55 µM; that for `Nc1ncnc2c1ncn2[C@H]1CC[C@H](CC(=O)NO)C1` was 9.4 µM.
For the compound `Nc1ncnc2c1ncn2[C@@H]1CC[C@@H](CC(=O)O)C1`, the IC50 was 28.8 µM.
On to `Nc1ncnc2c1ncn2[C@H]1C=C[C@@H](CC(=O)O)C1`, for which the half-maximal inhibitory concentration (IC50) is above 200 µM.
Consider `Nc1ncnc2c1ncn2[C@@H]1CC[C@H](C(=O)NO)C1`, for which the IC50 was above 70 µM.
The value for `Nc1ncnc2c1ncn2[C@H]1C=C[C@@H](C(=O)NO)C1` was 188 µM.
Regarding `Nc1ncnc2c1ncn2[C@@H]1CC[C@H](CC(=O)O)C1`, the IC50 is above 200 µM.
For the compound `Nc1ncnc2c1ncn2[C@@H]1CC[C@@H](CC(=O)NO)C1`, the IC50 turned out to be 0.6 µM.
To `Nc1ncnc2c1ncn2[C@H]1C=C[C@H](CC(=O)NO)C1` belongs 0.4 µM.
To `Nc1ncnc2c1ncn2[C@H]1C=C[C@H](C(=O)NO)C1` belongs 4.9 µM; to `Nc1ncnc2c1ncn2[C@@H]1C=C[C@H](C(=O)NO)C1`, above 200 µM.
Turning to `Nc1ncnc2c1ncn2[C@H]1C=C[C@H](CC(=O)O)C1`, the IC50 turned out to be 8.2 µM.
In the case of `Nc1ncnc2c1ncn2[C@@H]1C=C[C@H](CC(=O)NO)C1`, the IC50 came out at 2.6 µM.
Turning to `Nc1ncnc2c1ncn2[C@@H]1CC[C@@H](C(=O)NO)C1` (single isomer, unassigned), the IC50 turned out to be 78 µM.
To `Nc1ncnc2c1ncn2[C@H]1CC[C@H](C(=O)NO)C1` (single isomer, unassigned) belongs 0.2 µM.

The record behind these values is ChEMBL document CHEMBL1144994, “Metal coordination-based inhibitors of adenylyl cyclase: novel potent P-site antagonists” (J Med Chem, 2003).
